Laboratory results from ChEMBL document CHEMBL1149780, “Unsaturated fluoro-ketopyranosyl nucleosides: synthesis and biological evaluation of 3-fluoro-4-keto-beta-d-glucopyranosyl derivatives of N(4)-benzoyl cytosine and N(6)-benzoyl adenine” (Eur J Med Chem, 2008).

Key:
[1] = Cytotoxicity against human melanoma cells after 72 hrs; type: functional; conditions: Melanoma cell
In short: (§1)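 Caco-2, H4 (normal intestinal), MCF-7 and skin melanoma cells seeded at 6 × 10^6 cells per plate, given 3-fold serial dilutions (top 0.5 mg/mL; DMSO below 0.1%), 37 °C, 72 h.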

[2] = test system: H4; test: Tumor selectivity index, CC50 for human H4 cells to CC50 for human melanoma cells; type: functional
[3] = test system: Caco-2; test: Cytotoxicity against human Caco-2 cells after 72 hrs; type: functional; conditions: Caco-2, 72 h; in short: as §1
[4] = test system: MCF7; test: Cytotoxicity against human MCF7 cells after 72 hrs; type: functional; conditions: MCF7, 72 h; in short: as §1
[5] = Ratio of CC50 for Caco-2 cells to IC50 for rotavirus infected human Caco2 cells assessed as inhibition of infectivity following virus attachment
[6] = test system: MCF7; test: Tumor selectivity index, CC50 for human H4 cells to CC50 for human MCF7 cells; type: functional
[7] = test system: Caco-2; test: Growth inhibition of human Caco-2 cells; type: functional, cell-based
In short: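 Colony-formation assay: Caco-2 seeded at 10 cells/well in DMEM-10% FBS, given 3-fold dilutions (top 0.5 mg/mL), incubated 10 days at 37 °C. Colonies counted; colony number in treated (n = 2) vs control wells (n = 24) as %; IC50 from concentration-effect curve.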

[8] = test system: Rotavirus; test: Antiviral activity against gastrointestinal rotavirus in human Caco-2 cells assessed as inhibition of infectivity following virus attachment; type: functional, organism-based
In short: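 Caco-2 monolayers washed, exposed to rotavirus RF strain (1.5 TCID50/mL, 100 µL/well) for 1 h at 37 °C, 5% CO2; unbound virus washed off, then 3-fold serial compound dilutions added (top 0.5 mg/mL; DMSO below 0.1%).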

[9] = test system: H4; test: Cytotoxicity against human H4 cells after 72 hrs; type: functional; conditions: H4, 72 h; in short: as §1
[10] = test system: H4; test: Tumor selectivity index, CC50 for human H4 cells to CC50 for human Caco-2 cells; type: functional

SMILES	CC50 [1]	Ratio [2]	CC50 [3]	CC50 [4]	Ratio CC50/IC50 [5]	Ratio [6]	IC50 [7]	IC50 [8]	CC50 [9]	Ratio [10]
O=C(Nc1ncnc2ncn([C@H]3C=C(F)C(=O)[C@@H](COC(c4ccccc4)(c4ccccc4)c4ccccc4)O3)c12)c1ccccc1	9.5 µM	84.1	31.9 µM	9.5 µM	0.04	84.1	1.1 µM	799 µM	799 µM	25
O=c1[nH]cc(F)c(=O)[nH]1 [FLUOROURACIL]		83.4				5				10
Cc1cn([C@H]2C[C@H](N=[N+]=[N-])[C@@H](CO)O2)c(=O)[nH]c1=O [ZIDOVUDINE]			56.1 µM		2.5					
